Assay [1] concerns HIF-2 target genes in 786-O cells. The experiment in a line: qPCR of endogenous HIF-2 target genes in 786-O cells. The conditions noted are these: 24 hours, PT2385 0.01-10 μM, T1001, M1001, M1002 10 μM. It counts as cell-based. In a few lines:
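786-O cells were grown in RPMI1640 with 10% FBS in 6-well plates at 37 °C, 5% CO2. Compound was given at various concentrations with 0.1% DMSO, and DMSO alone served as control. After 24 h, RNA was isolated and converted to cDNA. SYBR Green real-time PCR was normalized to ACTB. Values are mean ± s.d., n=3 independent cultures.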

The target of assay [2] is HIF-1α-ARNT heterodimer (Mus musculus, UniProt Q61221). The assay can be described thus: TR-FRET-based in vitro binding assay, HIF-1α-ARNT. In kind it is biochemical. For orientation: TR-FRET usually uses a lanthanide donor and a delayed reading to cut background.
In assay [3] the test system is HIF-2 and HIF-1 target genes in Hep3B cells. The experiment in a line: qPCR of HIF target genes in Hep3B cells under hypoxia. As to conditions: hypoxia (1% O2), 10 μM, 8 h. It counts as cell-based. In general terms: Real-time PCR tracks product formation cycle by cycle.
The test system of assay [4] is HIF-2 (EPO and NDRG1) and HIF-1 (PGK1) target genes in Hep3B cells. The assay can be described thus: qPCR in Hep3B cells, PHD inhibitors and HIF-2α agonist co-treatment. It counts as cell-based. The conditions noted are these: 10 μM PHD inhibitor alone. In a few lines:
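Hep3B cells were grown in DMEM with 10% FBS in 6-well plates. They were pretreated with 10 μM molidustat or roxadustat for 8 h, then 5 μM agonist was added (final DMSO 0.1%). After a further 24 h, RNA was isolated and reverse-transcribed. Target mRNAs were quantified by SYBR Green real-time PCR and normalized to ACTB in the same sample.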

On to `CS(=O)(=O)c1ccc(Oc2cc(F)cc(C#N)c2)c2c1[C@H](O)C(F)(F)C2` [PT2385, (S)-3-((2,2-Difluoro-1-hydroxy-7-(methylsulfonyl)-2,3-dihydro-1 H-inden-4-yl)oxy)-5-fluorobenzonitrile], for which the “effect on expression of endogenous HIF-2 target genes” value in assay [1] is reported as “dose-dependent inhibitory activity”. Also, the “effect on HIF-1α-ARNT subunit interactions” value in assay [2] is “no PT2385 effect”. Further, the “effect on expression of HIF-2 specific and HIF-1 specific genes” value in assay [3] is “decreased the expression of HIF-2 specific genes (VEGF, EPO and NDRG1) but not the HIF-1 specific gene (PGK1)”.

As for `O=c1c(-n2ccnn2)c[nH]n1-c1cc(N2CCOCC2)ncn1` [molidustat], in assay [4], the “effect on HIF-1 selective target gene (PGK1)” value was “relatively small effects”; the “increase of expression of HIF-2 target genes (EPO and NDRG1)” value is on record as 3–5 fold.

Turning to `Cc1nc(C(=O)NCC(=O)O)c(O)c2ccc(Oc3ccccc3)cc12` [roxadustat], in assay [4], the “effect on HIF-1 selective target gene (PGK1)” value is “relatively small effects”; the “increase of expression of HIF-2 target genes (EPO and NDRG1)” value was 3–5 fold.

For the origin of these results see publication PMC6447045 (Nature chemical biology, 2019).
